Laboratory results taken from ChEMBL document CHEMBL1124874, “Antitumor and DNA-binding properties of a group of oligomeric complexes of Pt(II) and Pt(IV)” (J Med Chem, 1990).
Values joined by “and” are separate entries in the source; they are usually repeats but may differ in a detail not shown here. Equal values may be shown once.

Assays:
L1210 [1] = assay: Antitumor efficacy against L1210 tumor cell line, activity is expressed as […] survival time (MST) at the dose of 6 mg/kg.; assay type: functional, organism-based; set-up: dose 6 mg/kg; details: Mus musculus
Procedure, shortened: (§1)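 Murine L-1210 leukemia, ascitic form, with compound given on day 1 (a single ip dose on day 1 in mg/kg in one table). Activity was scored as median survival time in days, with T/C relative to untreated controls. A cisplatin positive control was run in each test.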

M5076 = assay: Antitumor efficacy against M5076 tumor cell line, activity is expressed as […] survival time (MST) at the dose of 4.8 mg/kg.; assay type: functional, organism-based; set-up: dose 4.8 mg/kg; details: Mus musculus
Procedure, shortened: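 M5076 tumor-bearing mice were dosed on days 1 and 4. Median survival time in days was recorded and T/C calculated against control MST.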

L1210 [2] = assay: Antitumor efficacy against L1210 tumor cell line, activity is expressed as […] survival time (MST) at the dose of 10 mg/kg.; assay type: functional, organism-based; set-up: dose 10 mg/kg; details: Mus musculus; procedure, shortened: as §1
M5076 (mouse) = assay: Antitumor efficacy against M5076 tumor cell line, activity is expressed as […] survival time (MST) at the dose of 4.8 mg/kg.
L1210 [3] = assay: Antitumor efficacy against L1210 tumor cell line, activity is expressed as […] survival time (MST) at the dose of 8 mg/kg.; assay type: functional, organism-based; set-up: dose 8 mg/kg; details: Mus musculus; procedure, shortened: as §1
B16 = assay: Antitumor efficacy against B-16 tumor cell line, activity is expressed as […] survival time (MST) at the dose of 1.6 mg/kg.; assay type: functional, organism-based; set-up: dose 1.6 mg/kg; details: Mus musculus
Procedure, shortened: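 Mice bearing B-16 tumor were dosed once daily on days 1–9. Read-out was median survival time in days, with T/C relative to control MST.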

Sequence: CISPLATIN
- MST (L1210 [1]): 150
- MST (M5076): 166
- Survival time as % of untreated control (T/C) (L1210 [2]): 193 (2×) and 200 (2×) and 186
- MST (M5076 (mouse)): 200
- MST (L1210 [3]): 186 and 167 and 164
- MST (B16): 213
